Experiment: Toxicity liver stage against HepG2, at 10uM
Format: cell-based
Parameters: test concentration 10 uM, cell line HepG2-A16-CD81EGFP
Conditions: human, HepG2-A16-CD81EGFP cells; read-out: INHIBITION
How it was run: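 Uninfected HepG2-A16-CD81EGFP cells, 3 × 10^3 per well, 1536-well, plated on prespotted compound at 10 μM final, parasite-free screening media added to match infected plates; puromycin 10 μM positive, DMSO 0.5% negative; run in parallel with 48 h PbLuc assay at 37 °C, 5% CO2; viability by CellTiter-Glo luminescence, normalized to controls.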

SMILES | cytotoxicity at 10 µM
O=C(NCC1Cn2nnc(-c3ccncc3)c2CO1)c1ccsc1 (stereo not drawn) | 11.1%
CC(C)N(CCO)C(=O)C1CCC(=O)N(Cc2ccc(Cl)cc2)C1 (stereo not drawn) | -4.9%
c1ccc(CN2CCO[C@H]3[C@H](OCCN4CCCC4)CC[C@@H]32)nc1 | -1.5%
CCn1cnc(NC(=O)N2CCCC(c3ccccc3)CC2)n1 (stereo not drawn) | 2.7%
O=C(NCCC1CN(Cc2c[nH]cn2)CCO1)c1ccccc1O (stereo not drawn) | 0.423%
CNC(=O)CCCNCc1c(C)nn(CC(C)C)c1N(C)C | -2.51%
O=C(c1cccnc1)C1CCCN(c2nnc(C3CC3)o2)C1 (stereo not drawn) | 6.59%
CC(=O)NCC1CCC2(CCN(c3ncc(C(C)=O)c(C)n3)CC2)O1 (stereo not drawn) | -0.611%
CSCC(CCO)NC(=O)Nc1ccc(C)cc1C (stereo not drawn) | 1.82%
CN1CCOC(CNCC(=O)NCCCc2ccccc2)C1 (stereo not drawn) | -3.23%
Cc1cnn(CCNCc2cccc(C#N)c2)c1 | -2.01%
CCS(=O)(=O)N1CCc2ccc(NC(=O)Nc3ccccc3C)cc21 | 13.1%
Cc1nc(C)n(C2CCCN(C(=O)c3csnn3)C2)n1 (stereo not drawn) | -5.48%
CCCn1nccc1C(=O)N1CCN(C(=O)C2CC2)[C@@H]2CS(=O)(=O)C[C@@H]21 | 4.05%
CCCN1CCC(c2nc3ccc(-c4ccncc4)cn3n2)CC1 | -117%
Cc1nc(C2CCCN(c3ncc(Br)cn3)C2)no1 (stereo not drawn) | -0.598%
COc1ccc(OC)c(C2CCN(c3ccc4cc[nH]c4n3)C2)c1 (stereo not drawn) | -1.6%
Cn1cc(-c2csc(N3CCN(c4nccs4)CC3)n2)cn1 | 6.23%
CCc1nc2c(N3CCCC(c4nccn4CCOC)C3)ncnc2o1 (stereo not drawn) | -11.2%
Cc1ccsc1C(=O)N1C[C@@H](C(=O)O)[C@H](C(C)C)C1 | 9.42%
O=c1cc(Cn2cncn2)nc2n1CCCN(CC1CC1)C2 | -2.65%
Cc1cccc(CNC[C@H]2COCc3nc4cccnc4n32)n1 | -1.79%
CC(C)C(O)CCNC(=O)Nc1cc(F)ccc1-n1cccn1 (stereo not drawn) | -3.86%

SMILES | cytotoxicity at 10 µM
CCc1cnc(CNC(=O)NC2CC(C)(C)OC2(C)C)s1 (stereo not drawn) | 10.3%
O=C1[C@H]2CN(c3ncccn3)C[C@H]2CN1CC1CC1 | 4.41%
COCc1nc(C(=O)N2CCN(Cc3cc(C)on3)CC2)cs1 | -15%
CCc1nc(CN2CCOC(CN(CC)c3cccnn3)C2)cs1 (stereo not drawn) | 3.09%
C[C@@H]1CN(Cc2ccc(C(F)(F)F)cc2F)CC[C@]1(C)O | 4.54%
CCc1nc(N2CCCC(O)(CO)CC2)ncc1C (stereo not drawn) | 10.8%
CCc1nccn1C1CCCN(C(=O)c2cccc3c2OCO3)C1 (stereo not drawn) | -8.87%
C=C(C)COc1ccccc1C(=O)NCCc1nncn1C | -3.06%
NC(=O)Cn1cc(NC(=O)N2CCSCC2)cn1 | -9.95%
c1cc(-c2cnccn2)cc(-c2ccn(CCCN3CCCCC3)n2)c1 | -2.15%
CC(C)NC(=O)NCCCc1cc(N)n(-c2ccccc2)n1 | -6.78%
O=C(c1ccncc1F)N1CCc2ncnc(N3CCOCC3)c2CC1 | -75%
N#Cc1cnn(-c2ccc(C(=O)Nc3ccccn3)cc2)c1N | -9.03%
O=C1CCN(Cc2cnc3c(-c4ccccc4)cnn3c2)CCN1 | 11%
CN(C)Cc1cnc2n1CCN(C(=O)Cc1ccc(F)cc1)CC2 | -8.96%
CC1N(c2cnn(C)c2)C(=O)COC12CCN(c1ccccn1)CC2 (stereo not drawn) | -5.31%
CCOC(=O)CN1CCC2(CCCN(CCOc3ccccc3)C2)C1 (stereo not drawn) | -2.63%
Cc1nc(-c2cccc(C#N)c2)nn1CC1(O)CCCCC1 | -2.62%
CCC(C)CS(=O)(=O)NC(=O)C1CC1 (stereo not drawn) | -4.69%
CNC(=O)C1CCC2(CCN(c3nncs3)CC2)CO1 (stereo not drawn) | 6.01%
CC(=O)N(C)CC(=O)Nc1cnc(-n2ccnc2C)nc1 | 3.86%
CCc1ccc(-c2cn3c(C(=O)NCC(C)C(=O)NC)csc3n2)cc1 (stereo not drawn) | 9.21%
CCn1nc(C(C)C)cc1C(=O)NCC1CCCN(c2ccccn2)C1 (stereo not drawn) | 5.65%

SMILES | cytotoxicity at 10 µM
Cc1ccccc1CC(=O)N(C)CC1(O)CCCN(c2ccccn2)C1 (stereo not drawn) | -18.3%
Cc1cnn(CCNCc2ccc(C#N)cc2)c1 | -10.7%
O=C(NCC(F)(F)F)c1coc(COc2cccc(F)c2)n1 | -148%
COC(=O)CCCNC(=O)Nc1ccccc1OC | 6.45%
CCCNC(=O)CC1OCCc2ccsc21 (stereo not drawn) | -1.5%
COc1ccc(S(=O)(=O)N2C[C@@H]3CN(C)CCO[C@@H]3C2)cc1 | 1.82%
Cc1nn(C)c(C)c1CN(C)CC1(O)CCCN(C)C1 (stereo not drawn) | 6.5%
CN(C)c1cc(CNC(=O)c2cccc(F)c2)ccn1 | -13.5%
CC(C)n1ccnc1CN1C(=O)OC[C@@H]1c1ccccc1 | -8.48%
Cc1c(CN2Cc3nccn3CC2c2ccccc2)cnn1C (stereo not drawn) | -1.13%
COCCn1cc(NCc2cccc3cn[nH]c23)cn1 | -3.31%
Cc1ncsc1CCN(C)C(=O)CN1CCOC1=O | -15.3%
CN(Cc1nnc(C2CC2)n1C)C1CCN(Cc2ccccc2)C1 (stereo not drawn) | -4.45%
Cc1cccc2c(CCNC(=O)NCC[S+](C)[O-])c[nH]c12 (stereo not drawn) | 9.62%
O=C(CCCOc1ccccc1)N1CCCC1Cn1cccn1 (stereo not drawn) | -7.83%
Cc1ccc(CN2C[C@@H]3CC[C@H]2CN(Cc2[nH]cnc2C)C3)o1 | -6.81%
Cn1nc(-c2cccc(Cl)c2)c(Br)c1C(=O)O | -56.5%
CS(=O)(=O)NCCCN1CCCC1c1ccccc1 (stereo not drawn) | -13.4%
COCC1CN(S(C)(=O)=O)Cc2ncn(CC3CC3)c21 (stereo not drawn) | 1.68%
CCN1CC2(CC1=O)CN(Cc1ccncc1)CCN(C(=O)C(C)C)C2 (stereo not drawn) | -0.182%
COCCOCC(=O)Nc1nc2c(OC)cc(F)cc2s1 | -1.29%
Cc1ccc(CC(=O)N2CCN(C(C)c3ccccc3F)CC2)cn1 (stereo not drawn) | -9.75%
CO[C@H]1CN(S(=O)(=O)c2ccc(C)cc2)C[C@@]12CCCO2 | -0.479%

SMILES | cytotoxicity at 10 µM
Cc1cc(C)n(-c2cc(N3CCN(C(=O)C(C)(C)C)CC3)nc(C)n2)n1 | 37.1%
CCc1cc(C(=O)N2CCCC2c2nc(C)c(F)c(O)n2)on1 (stereo not drawn) | 0.626%
Cc1nc(Nc2ncccn2)cc(C2CCCN2C)n1 (stereo not drawn) | -16.5%
CCOC(=O)N1[C@@H](c2ccco2)[C@@H](C(=O)NC)C[C@]12CCCCNC2=O | -4.57%
C[S+]([O-])c1ccc(CNc2ccc(F)cc2OC(F)F)cc1 (stereo not drawn) | 0.752%
O=C(NCCn1ccnc1)c1ccn(-c2cccc(F)c2)n1 | -5.28%
COc1cn(CC(N)=O)c(CSc2nc(C)cc(C)n2)cc1=O | -30.2%
Cc1noc(C)c1CNc1cccc(C(=O)N(C)c2ccccc2)c1 | 17.5%
COc1ccc(CNc2c(C)nn(C(C)C)c2C)cc1OC | -38.5%
CCOc1ccc(Cl)c(C(=O)N2CCCC(c3ccn[nH]3)C2)n1 (stereo not drawn) | 1.58%
CN1CCC(Cc2nc(-c3ccnn3C)n(Cc3ccccc3)n2)CC1 | 44.1%
CCN(C(=O)CN(CC(N)=O)C(C)C)C1=CCCC1 | 14.1%
O=C(NC1CCCNC1=O)c1ccc2nc(-c3ccc(F)cc3)cn2c1 (stereo not drawn) | 8.8%
Cc1nn(C)c(C)c1C(=O)NCc1cc(N(C)C)nc2ccccc12 | -1.08%
CC(CCNC(=O)NCCc1ccc(S(N)(=O)=O)cc1)c1ccccc1 (stereo not drawn) | -17.4%
CC(C)CSCCCNC(=O)C1CCC1 | -4.47%
O=C(CCSc1ccccc1F)NS(=O)(=O)c1ccc2c(c1)OCCO2 | -0.841%
Fc1ccc(C2CCCN2Cc2nnnn2C2CC2)cc1 (stereo not drawn) | 15.5%
Cc1n[nH]c(C2CN(C(=O)COCC(F)(F)F)CCO2)n1 (stereo not drawn) | 1.26%
O=C(c1cc(Cl)c2c(c1)OCCO2)N1CCCC(n2cncn2)C1 (stereo not drawn) | 1.56%
CC(C)c1ncc(C(=O)N2CCOCC2CC(=O)c2ccco2)s1 (stereo not drawn) | 5.08%
N#Cc1cc(NC(=O)c2ccncc2)ccc1N1CCC(O)CC1 | 7.48%
CCc1nnc(CNC(=O)CCC2CCCCN2C)s1 (stereo not drawn) | -147%

SMILES | cytotoxicity at 10 µM
CC(C)N(C)Cc1cnc2n1CCN(C(=O)c1cccs1)C2 | -74.2%
CN1CCC(c2ncc3c(n2)CCN(C(=O)CC2C=CCC2)C3)CC1 (stereo not drawn) | 1.68%
CCc1c(C)nc2cc(-c3nccn3C)nn2c1N1CCCC(CO)C1 (stereo not drawn) | 3.06%
CCOCCN1CCC(C(=O)c2cc(F)ccc2F)CC1 | -7.33%
Cc1ccc(OCCC(=O)NC2CCc3nc(C)cn3C2)cc1 (stereo not drawn) | -5.59%
CC(=O)NCCNC(=O)CN1CCCC(Cn2cncn2)C1 (stereo not drawn) | -18.9%
CC1CCN(Cc2ccc(CNC(=O)c3ccn(C)c(=O)c3)cc2)CC1 | -2.94%
Cc1cnn(CCCNC(=O)NC2CCN(CC(F)(F)F)C2=O)c1 (stereo not drawn) | 5.79%
Cc1nc(C(=O)N(C)C2CC(=O)N(Cc3ccccc3)C2=O)cs1 (stereo not drawn) | 0.423%
O=C(c1ccoc1)N1CCC2(CCCN(c3ncc(F)cn3)C2)C1 (stereo not drawn) | -98.3%
CNS(=O)(=O)c1cccc(CNC(=O)c2cnn(C)c2C)c1 | 0.857%
Cc1noc(C)c1CN1CCC(c2nc3cc(Cl)ccc3o2)CC1 | -4.22%
CC[C@H](C)[C@@H](CO)NC(C)Cc1ccc(C)cc1 (stereo partly drawn) | -4.48%
CCC(=O)N1CCCN(Cc2cc(F)cc(Br)c2)CC1 | 10.3%
OC(CNCCn1cccn1)COc1ccc(F)cc1 (stereo not drawn) | -16.6%
CC(C)Oc1ccc(C(=O)N2CCCSCC2CN(C)C)cc1 (stereo not drawn) | 9.9%
COc1cc(C2(C(=O)NC3CCN(CC4CC4)CC3)CC2)ccc1C | -11.2%
COc1cc(CCC(=O)NC2CCN(C)CC2)ccc1OCC(F)(F)F | -8.82%
O=C1NCCN1C1CCN(Cc2coc(-c3ccc(F)cc3)n2)CC1 | -3.52%
Cc1csc(C2(NC(=O)CCNC(=O)C(C)(C)C)CCCC2)n1 | -7.43%
Cc1cc2c(=O)n3c(nc2s1)CCN(Cc1cnn(C)c1C)CC3 | 3.06%

— ChEMBL document CHEMBL4513216, “Probing the Open Global Health Chemical Diversity Library for Multistage-Active Starting Points for Next-Generation Antimalarials” (ACS Infect Dis, 2020)
